GPR7 antag – blocks human GPR7 receptor signaling. P48145. GPR7-expressing cells, fluorescence antagonist assay. inhibition, % at 4.4 µM. hit rate 1.1% among 290,000; in the data active = inhibition above about 16%, passing the limit was not always enough;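 also: cells stimulated with the agonist NPW; 0% = agonist with vehicle and 100% = vehicle without agonist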
OX1R antag-1 – blocks the human orexin 1 receptor; OX1R-expressing cells, FRET antagonist read-out; inhibition, % at 6.6 µM; hit rate 1.8% among 330,000; in the data active = inhibition mostly above about 38%, no sharp cut-off; inactive = mostly below about 40%;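 also: 0% = agonist challenge alone and 100% = reference antagonist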
Target sequence (O43613 whole entry, looked up): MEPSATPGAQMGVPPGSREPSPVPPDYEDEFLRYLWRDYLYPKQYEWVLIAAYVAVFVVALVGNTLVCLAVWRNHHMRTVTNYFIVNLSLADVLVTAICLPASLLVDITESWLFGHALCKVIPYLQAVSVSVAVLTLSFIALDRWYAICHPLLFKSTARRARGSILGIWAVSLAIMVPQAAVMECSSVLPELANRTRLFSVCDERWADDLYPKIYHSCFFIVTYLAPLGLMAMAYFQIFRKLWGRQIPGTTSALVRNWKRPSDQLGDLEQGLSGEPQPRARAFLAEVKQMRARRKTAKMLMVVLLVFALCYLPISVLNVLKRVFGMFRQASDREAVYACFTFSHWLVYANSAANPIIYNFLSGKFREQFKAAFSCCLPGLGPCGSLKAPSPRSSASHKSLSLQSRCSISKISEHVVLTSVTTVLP
TAAR1 antagonist – human TAAR1 antagonism; Q96RJ0; CHO RD-HGA16 TAAR1, Fluo-8 calcium fluorescence, antagonist; inhibition, % at 3 µM; hit rate 1.5% among 360,000; AID 624466;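 active = inhibition above a per-plate cutoff, the mean inhibition of test compounds on that plate plus 3 SD, cut at about 49% in these data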;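 also: 0% = DMSO plus EC80 beta-PEA response and 100% = DMSO alone without agonist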
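Test system – hTAAR1-expressing CHO RD-HGA16 cells, Gα16-coupled · Reagent – β-PEA at EC80 concentration, post-compound challenge · Compound dosing – 3 µM, single point · Timing – 140 s kinetic read after compound, 140 s after agonist · Detection – Fluo-8 intracellular calcium dye fluorescence, real-time kinetic reads · Control set – DMSO and EC80 PEA controls · Repeats – n of 1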
CHO parental Ca – signal in parental CHO cells, OX1R antagonist counter-screen; parental CHO-K1, ATP-induced calcium, Fluo-8 fluorescence; inhibition, % at 5.6 µM; hit rate 0.63% among 330,000;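 active = inhibition above that plate's mean sample inhibition plus 3 SD, cut at about 26% in these data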;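 also: 0% = ATP-challenged DMSO wells and 100% = DMSO wells without ATP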
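Test system: parental CHO cells; detection: calcium-sensitive Fluo-8 fluorescence; evaluation: percent inhibition of calcium signal; also added: ATP as calcium-mobilizing challenge; repeats: one well per compound; control set: ATP-challenged DMSO wells low, unchallenged DMSO wells high; compound: single nominal dose of 5.6 µM per compound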
TAAR1 agonist – human TAAR1 agonism | Q96RJ0 | CHO RD-HGA16 TAAR1, Fluo-8 calcium fluorescence; vehicle wells 0%, saturating PEA agonist 100% | activation, % at 3 µM | hit rate 0.99% among 360,000;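 active = activation above the mean activation of all test compounds in the run plus 3 SD, cut at about 38% in these data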
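Test system: RD-HGA16 (CHO) cells co-expressing Gα16 and hTAAR1 | Doses: Single dose, 3 µM | Schedule: 17-24 h seeding, 75 min 37 °C dye, 30 min RT | Evaluation: % activation from peak over basal fluorescence ratio, DMSO-to-PEA scaled | Technique: Kinetic Fluo-8 calcium fluorescence | Benchmarks: Low control DMSO, high control PEA (EC100)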
OX1R antag-2 – human HCRTR1 antagonism | CHO/OX1R cells, Fluo-8 calcium fluorescence, orexin A | inhibition, % at 5 µM | hit rate 0.43% among 330,000 | AID 434989;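 active = inhibition above its plate's threshold, mean inhibition of all tested compounds on the plate plus 3 SD, cut at about 37% in these data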;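 also: 0% = orexin A challenge wells and 100% = SB-334867-A antagonist wells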
TAAR1 ag conf – human TAAR1 agonism, confirmed; AID 651783; shares compounds with TAAR1 agonist; activation, % at 3 µM; CHO RD-HGA16 TAAR1, Fluo-8 calcium fluorescence; scaled: DMSO 0%, maximal phenethylamine 100%; hit rate 82% among 2,400;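 active = activation above a cutoff set at the run's mean compound activation plus 3 SD, cut at about 39% in these data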
Ga16 ag counter – nonselective agonism, TAAR1 counter-screen | shares compounds with TAAR1 agonist | CHO-Ga16 parental, Fluo-8 calcium fluorescence; normalized to maximal ATP response, DMSO zero | activation, % at 3 µM | hit rate 50% among 2,400 | AID 651787;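 active = activation above the run cutoff, the mean activation over all tested wells plus 3 SD, cut at about 12% in these data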;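 also: 0% = DMSO wells and 100% = maximal ATP response on the peak over basal ratio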
TAAR1 desens – counter-screen for human TAAR1 agonists: agonists that desensitize TAAR1 | hit rate 46% among 2,400 | AID 651951 | inhibition, % at 3 µM | CHO RD-HGA16 hTAAR1, Fluo-8 calcium, beta-PEA response inhibition | shares compounds with TAAR1 agonist;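 active = inhibition above the run cutoff, the mean inhibition of all test compounds plus 3 SD, cut at about 49% in these data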;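 also: beta-PEA stimulus applied at its EC80; loss of beta-PEA calcium signal after compound pretreatment read as receptor desensitization; 0% = DMSO with beta-PEA at EC80 and 100% = DMSO alone without agonist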
Ga16 antag count – nonselective Ga16 antagonism, counter-screen. AID 651952. inhibition, % at 3 µM. CHO-Ga16 ATP-induced calcium, Fluo-8 fluorescence. hit rate 39% among 2,400. shares compounds with TAAR1 agonist;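 active = inhibition above the plate's mean compound inhibition plus 3 SD, computed per plate, cut at about 22% in these data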;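 also: 0% = EC80 ATP with DMSO and 100% = DMSO wells without ATP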
* = called active by the depositor; . = no result given. An excerpt weighted towards active compounds, which were near 4.6% of everything screened.

SMILES	GPR7 antag	OX1R antag-1	TAAR1 antagonist	CHO parental Ca	TAAR1 agonist	OX1R antag-2	TAAR1 ag conf	Ga16 ag counter	TAAR1 desens	Ga16 antag count
COc1ccc(NC(=O)CCc2nc(-c3ccccc3F)no2)cc1	-2	24	15	-12	48*	-2	67*	8	44	20
COc1ccc(-c2ccc(C(=O)NCc3ccc(C(F)(F)F)cc3)c3occc23)c(C)c1	.	.	-6	.	2	.	.	.	.	.
C[C@@H]1NC(=O)[C@H](CCCN=C(N)N)NC(=O)c2cc([N+](=O)[O-])cc(I)c2OCC[C@@H](C(=O)NC(CC(=O)O)C(N)=O)NC1=O (some centres not stated)	-3	15	.	2	.	-9	.	.	.	.
O=C(/C=C/c1ccco1)N1CCCC(c2ccccc2)C1 (configuration not stated)	-3	8	18	-10	49*	-22	33	-1	31	7
COc1ccccc1CCn1cnc(-c2ccc(Br)cc2)c1C(C)C	.	.	36	.	45*	.	68*	9	53*	37*
O=C1C(Cl)=C(NC(=O)c2ccccc2)C(=O)C(Cl)=C1NC(=O)c1ccccc1	-34	48*	69*	5	53*	12	36	21*	55*	49*
CC(C)CC1O[C@@H](C)[C@@H]2CN3CCc4c([nH]c5ccccc45)[C@@H]3C[C@@H]2N1C (some centres not stated)	.	.	-22	.	2	.	.	.	.	.
O=C(NCCc1ccccc1)C1CCCN1C(=O)Nc1ccc(Cl)cc1 (configuration not stated)	0	4	-8	-15	2	-18	.	.	.	.
C=CS(=O)(=O)N(C(=C)C(=O)OC)S(C)(=O)=O	.	.	-9	.	13	.	.	.	.	.
Brc1ccc(C2C3=C(Nc4ncnn42)c2ccccc2OC3c2ccncc2)cc1 (configuration not stated)	-8	9	19	-25	43*	-29	12	6	3	13
CCCCC(=O)NC(=S)NNC(=O)c1ccc(OC)cc1	-4	8	38	14	85*	7	99*	82*	51*	44*
C/C(=C1/SC(N2CCCC2)=NC1=O)c1ccc(Br)cc1	-10	14	-50	-18	8	-4	.	.	.	.
CN1CCCCC(NC(=O)CCl)C1=O (configuration not stated)	.	.	-12	.	1	.	.	.	.	.
CCOC(=O)c1csc(NC(=O)CSc2nnnn2-c2ccc(OC)cc2)n1	0	12	-4	-16	53*	-20	30	16*	10	8
Cc1nnc2nc(N)[nH]n2c1=O	.	.	-2	.	5	.	.	.	.	.
COCCNC(=O)/C(C#N)=C1\N=C(NC(=O)c2ccco2)c2ccccc21	.	.	-14	.	0	.	.	.	.	.
COc1ccc(C(=O)CC(=O)C(=O)Nc2ccccc2C(F)(F)F)cc1	-17	-8	73*	-20	94*	-10	132*	120*	87*	77*
Cc1sc2ncnc(N3CCC(C(=O)N(C)CC(=O)Nc4ccc(Cl)c(C(F)(F)F)c4)CC3)c2c1C	.	26	39	6	7	-24	.	.	.	.
Cc1ccc(Nc2nc(N)c3ccccc3n2)cc1Cl	-3	13	38	-8	50*	-20	83*	24*	75*	8
CN(C)C1CN(Cc2cn(Cc3ccc(Cl)cc3)nn2)S(=O)(=O)C1 (configuration not stated)	.	.	0	.	0	.	.	.	.	.

Screens (PubChem)
